Reference: ChEMBL document CHEMBL1122725, “Luteinizing hormone-releasing hormone antagonists containing very hydrophobic amino acids” (1984)
Non-standard residues stand in square brackets, D forms with d. Residues, ends and D or L forms follow the SMILES beside them. dPhe(4-Cl) = N[C@H](Cc1ccc(Cl)cc1)C(=O)O; dPhe(4-F) = N[C@H](Cc1ccc(F)cc1)C(=O)O; d2Nal = N[C@H](Cc1ccc2ccccc2c1)C(=O)O

What was measured:
Format in all cases: functional
Rattus norvegicus [1] = experiment: Evaluation of antagonistic potency by rat anti-ovulatory assay when administered in 50% propylene glycol / 0.9% saline vehicle
Summary of the method: (§1)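 Rats with at least two normal 4-day estrous cycles (daily vaginal lavage cytology, at least 12 days) given the analogue subcutaneously in vehicle, 50% propylene glycol/0.9% saline or Mazola corn oil, at noon on proestrus or on diestrus II (24 h earlier). On expected estrus morning, oviducts examined for ovulated eggs. ED50 from percent ovulating versus log-dose, usually three or more dose groups, 10 animals per group.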

Rattus norvegicus [2] = experiment: Evaluation of antagonistic potency by rat anti-ovulatory assay when administered in 50% propylene glycol / 0.9% mazola corn oil vehicle; summary of the method: as §1
Rattus norvegicus [3] = organism: Rattus norvegicus; experiment: Duration of anti-ovulatory activity was measured at noon on diestrus II and the vehicle was 50% propylene glycol /0.9 % mazola corn oil; summary of the method: as §1
Rattus norvegicus [4] = organism: Rattus norvegicus; experiment: Duration of proestrus and the vehicle was 50% propylene glycol /0.9 % mazola corn oil; summary of the method: as §1
Rattus norvegicus [5] = organism: Rattus norvegicus; experiment: Duration of anti-ovulatory activity was measured at noon on diestrus II and the vehicle was 50% propylene glycol /0.9 % saline; summary of the method: as §1

Compound: CC(=O)N[C@@H](CO)C(=O)N[C@H](Cc1ccc(F)cc1)C(=O)N[C@H](Cc1ccc2ccccc2c1)C(=O)N[C@@H](CO)C(=O)N[C@@H](Cc1ccc(O)cc1)C(=O)N[C@H](Cc1ccc2ccccc2c1)C(=O)N[C@@H](CC(C)C)C(=O)N[C@@H](CCCN=C(N)N)C(=O)N1CCC[C@H]1C(=O)NCC(N)=O
- ED50 (Rattus norvegicus [1]): 4.3 ug injection-1
- ED50 (Rattus norvegicus [2]): 1.4 ug injection-1

Compound: CC(=O)N1CCC[C@H]1C(=O)N[C@H](Cc1ccc(F)cc1)C(=O)N[C@H](Cc1ccccc1)C(=O)N[C@@H](CO)C(=O)N[C@@H](Cc1ccc(O)cc1)C(=O)N[C@H](Cc1ccc2ccccc2c1)C(=O)N[C@@H](CC(C)C)C(=O)N[C@@H](CCCN=C(N)N)C(=O)N1CCC[C@H]1C(=O)NCC(N)=O
- ED50 (Rattus norvegicus [1]): 12.2 ug injection-1

Compound: CC(=O)N[C@H](C(=O)N[C@H](Cc1ccc(F)cc1)C(=O)N[C@H](Cc1ccc2ccccc2c1)C(=O)N[C@@H](CO)C(=O)N[C@@H](Cc1ccc(O)cc1)C(=O)N[C@H](Cc1ccc2ccccc2c1)C(=O)N[C@@H](CC(C)C)C(=O)N[C@@H](CCCN=C(N)N)C(=O)N1CCC[C@H]1C(=O)NCC(N)=O)[C@@H](C)O
- ED50 (Rattus norvegicus [1]): 7 ug injection-1
- ED50 (Rattus norvegicus [2]): 4.5 ug injection-1

Compound: CC(C)C[C@H](NC(=O)[C@@H](Cc1ccc2ccccc2c1)NC(=O)[C@H](Cc1ccc(O)cc1)NC(=O)[C@H](CO)NC(=O)[C@@H](Cc1ccc2ccccc2c1)NC(=O)[C@@H](Cc1ccc(F)cc1)NC(=O)[C@@H]1CCCN1C=O)C(=O)N[C@@H](CCCN=C(N)N)C(=O)N1CCC[C@H]1C(=O)NCC(N)=O
- ED50 (Rattus norvegicus [1]): 3 ug injection-1
- ED50 (Rattus norvegicus [2]): 4.4 ug injection-1

Compound: CCNC(=O)[C@@H]1CCCN1C(=O)[C@H](CCCN=C(N)N)NC(=O)[C@H](CC(C)C)NC(=O)[C@@H](CCCN=C(N)N)NC(=O)[C@H](Cc1ccc(O)cc1)NC(=O)[C@H](CO)NC(=O)[C@@H](Cc1ccc2ccccc2c1)NC(=O)[C@@H](Cc1ccc(Cl)cc1)NC(=O)[C@@H]1CCCN1C(C)=O
- ED50 (Rattus norvegicus [1]): 14 ug injection-1

Compound: CC(=O)N[C@H](Cc1ccc2ccccc2c1)C(=O)N[C@H](Cc1ccc(F)cc1)C(=O)N[C@H](Cc1ccc2ccccc2c1)C(=O)N[C@@H](CO)C(=O)N[C@@H](Cc1ccc(O)cc1)C(=O)N[C@H](CCCN=C(N)N)C(=O)N[C@@H](CC(C)C)C(=O)N[C@@H](CCCN=C(N)N)C(=O)N1CCC[C@H]1C(=O)NCC(N)=O
- ED50 (Rattus norvegicus [1]): 16 ug injection-1

Compound: CC(=O)N[C@H](Cc1ccc(Cl)cc1)C(=O)N[C@H](Cc1ccc(Cl)cc1)C(=O)N[C@H](Cc1ccc2ccccc2c1)C(=O)N[C@@H](CO)C(=O)N[C@@H](Cc1ccc(O)cc1)C(=O)N[C@H](Cc1ccc2ccccc2c1)C(=O)N[C@@H](CC(C)C)C(=O)N[C@@H](CCCN=C(N)N)C(=O)N1CCC[C@H]1C(=O)NCC(N)=O
- ED50 (Rattus norvegicus [1]): 400 ug injection-1

Compound: CCNC(=O)[C@@H]1CCCN1C(=O)[C@H](CCCN=C(N)N)NC(=O)[C@H](CC(C)C)NC(=O)[C@@H](Cc1ccc2ccccc2c1)NC(=O)[C@H](Cc1ccc(O)cc1)NC(=O)[C@H](CO)NC(=O)[C@@H](Cc1ccc2ccccc2c1)NC(=O)[C@@H](Cc1ccc(F)cc1)NC(=O)[C@@H]1CCCN1C(C)=O
- ED50 (Rattus norvegicus [1]): 3.4 ug injection-1

Compound: CC(=O)N1CCC[C@H]1C(=O)N[C@H](Cc1ccc(Cl)cc1)C(=O)N[C@H](Cc1ccc2ccccc2c1)C(=O)N[C@@H](CO)C(=O)N[C@@H](Cc1ccc(O)cc1)C(=O)N[C@H](Cc1ccc2ccccc2c1)C(=O)N[C@@H](CC(C)C)C(=O)N[C@@H](CCCN=C(N)N)C(=O)N1CCC[C@H]1C(=O)NCC(N)=O
- ED50 (Rattus norvegicus [1]): 4.8 ug injection-1
- ED50 (Rattus norvegicus [2]): 3.6 ug injection-1

Compound: CCNC(=O)[C@@H]1CCCN1C(=O)[C@H](CCCN=C(N)N)NC(=O)[C@H](CC(C)C)NC(=O)[C@@H](CCCN=C(N)N)NC(=O)[C@H](Cc1ccc(O)cc1)NC(=O)[C@H](CO)NC(=O)[C@@H](Cc1ccc2ccccc2c1)NC(=O)[C@@H](Cc1ccc(F)cc1)NC(=O)[C@@H]1CCCN1C(C)=O
- ED50 (Rattus norvegicus [1]): 32 ug injection-1

Compound: CC(C)C[C@H](NC(=O)[C@@H](Cc1ccc2ccccc2c1)NC(=O)[C@H](Cc1ccc(O)cc1)NC(=O)[C@H](CO)NC(=O)[C@@H](Cc1ccc2ccccc2c1)NC(=O)[C@@H](Cc1ccc(F)cc1)NC(=O)[C@H](COCc1ccccc1)NC(=O)OC(C)(C)C)C(=O)N[C@@H](CCCN=C(N)N)C(=O)N1CCC[C@H]1C(=O)NCC(N)=O
- ED50 (Rattus norvegicus [1]): 400 ug injection-1

Compound: CC(=O)N1CCC[C@H]1C(=O)N[C@H](Cc1ccc(F)cc1)C(=O)N[C@H](Cc1ccc2ccccc2c1)C(=O)N[C@@H](CO)C(=O)N[C@@H](Cc1ccc(O)cc1)C(=O)N[C@H](Cc1ccc(N)cc1)C(=O)N[C@@H](CC(C)C)C(=O)N[C@@H](CCCN=C(N)N)C(=O)N1CCC[C@H]1C(=O)NCC(N)=O
- ED50 (Rattus norvegicus [1]): 72 ug injection-1

Compound: CC(=O)N[C@H](Cc1ccccc1)C(=O)N[C@H](Cc1ccc(Cl)cc1)C(=O)N[C@H](Cc1c[nH]c2ccccc12)C(=O)N[C@@H](CO)C(=O)N[C@@H](Cc1ccc(O)cc1)C(=O)N[C@H](Cc1c[nH]c2ccccc12)C(=O)N[C@@H](CC(C)C)C(=O)N[C@@H](CCCN=C(N)N)C(=O)N1CCC[C@H]1C(=O)NCC(N)=O
- ED50 (Rattus norvegicus [1]): 160 ug injection-1
- ED50 (Rattus norvegicus [2]): 74 ug injection-1

Compound: CC(=O)N1CCC[C@H]1C(=O)N[C@H](Cc1ccc(Cl)cc1)C(=O)N[C@H](Cc1ccccc1)C(=O)N[C@@H](CO)C(=O)N[C@@H](Cc1ccc(O)cc1)C(=O)N[C@H](Cc1ccc2ccccc2c1)C(=O)N[C@@H](CC(C)C)C(=O)N[C@@H](CCCN=C(N)N)C(=O)N1CCC[C@H]1C(=O)NCC(N)=O
- ED50 (Rattus norvegicus [1]): 5.6 ug injection-1

Compound: CC(=O)N[C@H](Cc1ccc2ccccc2c1)C(=O)N[C@H](Cc1ccc(F)cc1)C(=O)N[C@H](Cc1c[nH]c2ccccc12)C(=O)N[C@@H](CO)C(=O)N[C@@H](Cc1ccc(O)cc1)C(=O)N[C@H](CCCN=C(N)N)C(=O)N[C@@H](CC(C)C)C(=O)N[C@@H](CCCN=C(N)N)C(=O)N1CCC[C@H]1C(=O)NCC(N)=O (Ac-[d2Nal][dPhe(4-F)][dW]SY[dR]LRPG-NH2)
- ED50 (Rattus norvegicus [1]): 2.4 ug injection-1
- ED50 (Rattus norvegicus [3]): 9 µg
- ED50 (Rattus norvegicus [4]): 1.1 µg

Compound: CC(=O)N[C@H](Cc1ccc(Cl)cc1)C(=O)N[C@H](Cc1ccc(Cl)cc1)C(=O)N[C@H](Cc1c[nH]c2ccccc12)C(=O)N[C@@H](CO)C(=O)N[C@@H](Cc1ccc(O)cc1)C(=O)N[C@H](CCCN=C(N)N)C(=O)N[C@@H](CC(C)C)C(=O)N[C@@H](CCCN=C(N)N)C(=O)N1CCC[C@H]1C(=O)N[C@H](C)C(N)=O (Ac-[dPhe(4-Cl)][dPhe(4-Cl)][dW]SY[dR]LRP[dA]-NH2)
- ED50 (Rattus norvegicus [1]): 1.8 ug injection-1
- ED50 (Rattus norvegicus [2]): 1.2 µg injection-1
- ED50 (Rattus norvegicus [3]): 5 µg
- ED50 (Rattus norvegicus [4]): 1.2 µg

Compound: CC(=O)N1CCC[C@H]1C(=O)N[C@H](Cc1ccc(F)cc1)C(=O)N[C@H](Cc1ccc2ccccc2c1)C(=O)N[C@@H](CO)C(=O)N[C@@H](Cc1ccc(O)cc1)C(=O)N[C@H](Cc1ccc2ccccc2c1)C(=O)N[C@@H](CC(C)C)C(=O)N[C@@H](CCCN=C(N)N)C(=O)N1CCC[C@H]1C(=O)NCC(N)=O (stereo in doubt; 7)
- ED50 (Rattus norvegicus [5]): 35 ug injection-1
- ED50 (Rattus norvegicus [1]): 2.2 ug injection-1
- ED50 (Rattus norvegicus [2]): 4 µg
- ED50 (Rattus norvegicus [3]): 140 µg
